Converted amounts (≈) assume the structure as drawn.
Tests used:
Mus musculus [1] = test: secondary antibody response in mice at 2.5 mg/kg; format: functional
In short: (§1)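 Female BDF1 mice (6 weeks old) immunized i.v. with 1 × 10^5 SRBC on days 0, 7 and 14; sodium salt in water given orally 5 days/week from day 0 (15 doses). Serum taken day 20; hemagglutination titer by serial two-fold dilution with 1% SRBC, 14 h at 25 °C, read visually; mean log2 titer ± SD.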

[2] = Safety index = Ratio of lethal dose / suppressive dose value; format: toxicity; details: for selectivity ratio: read-out: Safety index
In short: (§2)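 Female BDF1 mice (6 weeks old) were immunized iv with 1 × 10^8 SRBC, then given the test compound's sodium salt in water per os on days 1–3. Serum was taken on day 7 and serially two-fold diluted in PBS with 5 × 10^-5 M 2-mercaptoethanol. 1% SRBC was added, plates were held 14 h at 25 °C, and hemagglutination titer was read visually. Lethal dose is the dose (mg/kg) at which one mouse died; index = lethal dose / dose giving 75% suppression.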

T-cell [3] = test: Inhibitory activity against Con A-stimulated Tcell proliferation.; format: functional, cell-based, Mus musculus
In short: (§3)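 Mouse spleen cells stimulated with mitogen, concanavalin A for T cells or lipopolysaccharide for B cells; inhibition of proliferative response measured, IC50 in ng/mL.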

Mus musculus [4] = test: secondary antibody response in mice at 0.625 mg/kg; format: functional; in short: as §1
[5] = Inhibitory activity against LPS-stimulated B cell proliferation.; format: functional, cell-based, Mus musculus; in short: as §3
[6] = Ratio of LD50 / ED50 value against adjuvant arthritis in rats.; format: functional
In short: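 Female Lewis rats (7 weeks, 140–160 g) sensitized by subcutaneous injection into left hind paw of 0.05 mL liquid paraffin containing 0.5 mg Mycobacterium butyricum. Compound given orally as 0.6% suspension in arabic gum, five days a week from day 1 (12 days total). Uninjected paw volume measured by plethysmometer until day 17; inhibition versus vehicle control gives ED50; index is LD50/ED50.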

Mus musculus [7] = test: secondary antibody response in mice at 1.25 mg/kg; format: functional; in short: as §1
EL4 = test: Inhibitory growth of EL4 thymoma cell line from C57BL/6 mice; format: functional, cell-based; details: Mus musculus
In short: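 EL4 thymoma cells (C57BL/6 origin), 4 × 10^4 per well, exposed to compound in DMSO at final 0–50 μg/mL for 1 day at 37 °C, 5% CO2, humidified air; proliferation then measured.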

[8] = Compound dose causing lethality in mice; format: toxicity; details: mouse, in vivo; in short: as §2
Mus musculus [9] = species: Mus musculus; test: Compound dose suppressing antibody production by 75% in mice; format: functional
In short: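 Female BDF1 mice (6 weeks old) immunized i.v. with 1 × 10^8 SRBC; sodium salt dissolved in water given orally days 1–3. Serum taken day 7; two-fold serial dilutions in PBS with 5 × 10^-5 M 2-mercaptoethanol mixed with 1% SRBC, 14 h at 25 °C; hemagglutination titer read visually. Dose giving 75% suppression, mg/kg.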

[10] = Lethal dose in rats.; format: toxicity; details: rat, in vivo
Rattus norvegicus = species: Rattus norvegicus; test: Effect on RA model was examined using adjuvant arthritis in rats.; format: functional
In short: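 Female Lewis rats (7 weeks, 140–160 g) sensitized by s.c. injection into left hind paw of liquid paraffin containing 0.5 mg Mycobacterium butyricum. 0.6% suspension in arabic gum given orally 5 days/week from day 1 (12 doses). Uninjected paw volume measured by plethysmometer until day 17; ED50 from inhibition versus vehicle control.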

T-cell [11] = test: Inhibitory activity against Con A-stimulated T cell proliferation.; format: functional, cell-based; details: Mus musculus; in short: as §3
[12] = Mus musculus, T-cell, read-out: IC50
[13] = Rattus norvegicus, read-out: ED50

| Compound | selectivity ratio [2] | IC50 (T-cell [3]; [12]) [ng/mL] | IC50 [5] [ng/mL] | Ratio [6] | IC50 (EL4) [µM] | Lethal dose [8] [mg/kg] | Suppressive dose (Mus musculus [9]) [mg/kg] | LD50 ([10]; read-out: LD50) [mg/kg] | ED50 (Rattus norvegicus; [13]) [mg/kg] | IC50 (T-cell [3]; t-cell) [ng/mL] | Safety index [2] | also measured |
| --- | --- | --- | --- | --- | --- | --- | --- | --- | --- | --- | --- | --- |
| Nc1nc(N)c2nc(CNc3ccc(C(=O)N[C@@H](CC(F)C(=O)O)C(=O)O)cc3F)cnc2n1 (stereo partly drawn) | 160 | 9.4 (≈ 0.0197 µM) | 22.7 (≈ 0.0476 µM) | 46.8 | > 100 | 200 | 1.25 | 29 | 0.62 | – | – | Log2 (Mus musculus [1]): 5.2; Log2 (Mus musculus [4]): 6.2; Log2 (Mus musculus [7]): 6.8 |
| Nc1nc(N)c2nc(CNc3ccc(C(=O)N[C@@H](CC(F)C(=O)O)C(=O)O)cc3Br)cnc2n1 (stereo partly drawn) | > 80 | 2.1 (≈ 0.00391 µM) | 8.2 (≈ 0.0153 µM) | 46.5 | > 100 | > 200 | 5 | 20 | 0.43 | – | – | – |
| Nc1nc(N)c2nc(CNc3ccc(C(=O)N[C@@H](CC(F)C(=O)O)C(=O)O)cc3Cl)cnc2n1 (stereo partly drawn) | 100 | 4.3 (≈ 0.00872 µM) | 11.8 (≈ 0.0239 µM) | – | > 100 | 80 | 0.8 | – | – | – | – | – |
| CN(Cc1cnc2nc(N)nc(N)c2n1)c1ccc(C(=O)N[C@@H](CC(F)C(=O)O)C(=O)O)cc1 (stereo in doubt; 2ie) | 12 | – | 21 (≈ 0.0445 µM) | – | – | 600 | 50 | – | – | 25.9 (≈ 0.0548 µM) | – | – |
| CN(Cc1cnc2nc(N)nc(N)c2n1)c1ccc(C(=O)N[C@@H](CC(F)C(=O)O)C(=O)O)cc1 (stereo in doubt; 2it) | – | – | 61.5 (≈ 0.13 µM) | – | > 100 | – | >400 | – | – | 64.6 (≈ 0.137 µM) | – | – |
| Nc1nc(N)c2nc(CNc3ccc(C(=O)N[C@@H](CC(F)C(=O)O)C(=O)O)cc3C(F)(F)F)cnc2n1 (stereo in doubt; 2ve) | – | – | 14.3 (≈ 0.0272 µM) | – | – | – | – | – | – | 8 (≈ 0.0152 µM) | – | – |
| Nc1nc(N)c2nc(CNc3ccc(C(=O)N[C@@H](CC(F)C(=O)O)C(=O)O)cc3C(F)(F)F)cnc2n1 (stereo in doubt; 2vt) | – | – | 19.5 (≈ 0.037 µM) | – | > 100 | – | 5 | – | – | 16.8 (≈ 0.0319 µM) | – | – |
| CCc1cc(C(=O)N[C@@H](CC(F)C(=O)O)C(=O)O)ccc1NCc1cnc2nc(N)nc(N)c2n1 (stereo in doubt; form 1) | 160 | 3.8 (≈ 0.00781 µM) | 9.7 (≈ 0.0199 µM) | 25 | > 100 | 100 | 1.25 | 20 | 0.8 | – | – | Log2 (Mus musculus [1]; 2.5 mg/kg): 3.2; Log2 (Mus musculus [4]; 0.625 mg/kg): 4.8; Log2 (Mus musculus [7]; 1.25 mg/kg): 3.8 |
| CCCc1cc(C(=O)N[C@@H](CC(F)C(=O)O)C(=O)O)ccc1NCc1cnc2nc(N)nc(N)c2n1 (stereo in doubt; form 1) | – | 5.3 (≈ 0.0106 µM) | 22.2 (≈ 0.0444 µM) | – | > 100 | 200 | 10 | – | – | – | 40 | – |
| Cc1cc(C(=O)N[C@@H](CC(F)C(=O)O)C(=O)O)sc1N(C)Cc1cnc2nc(N)nc(N)c2n1 (stereo in doubt; form 1) | – | – | 14.9 (≈ 0.0303 µM) | – | > 100 | > 180 | 10 | – | – | 11.5 (≈ 0.0234 µM) | > 18 | – |
| Cc1cc(C(=O)N[C@@H](CC(F)C(=O)O)C(=O)O)ccc1NCc1cnc2nc(N)nc(N)c2n1 (stereo in doubt; form 1) | 40 | 7.8 (≈ 0.0165 µM) | 9.9 (≈ 0.021 µM) | – | > 100 | 12.5 | 0.31 | – | – | – | – | – |
| CCc1cc(C(=O)N[C@@H](CC(F)C(=O)O)C(=O)O)ccc1NCc1cnc2nc(N)nc(N)c2n1 (stereo in doubt; form 2) | – | – | 9.2 (≈ 0.0189 µM) | 12.2 | – | 150 | 2.5 | – | – | 3.2 (≈ 0.00658 µM) | 120 | Log2 (Mus musculus [1]; 2.5 mg/kg): 4.6; Log2 (Mus musculus [4]; 0.625 mg/kg): 5.4; Log2 (Mus musculus [7]; 1.25 mg/kg): 5.2; LD50 [10]: 10.9 mg/kg; ED50 (Rattus norvegicus): 0.89 mg/kg |
| Cc1cc(C(=O)N[C@@H](CC(F)C(=O)O)C(=O)O)sc1N(C)Cc1cnc2nc(N)nc(N)c2n1 (stereo in doubt; form 2) | – | – | 5.1 (≈ 0.0104 µM) | 57.5 | – | 150 | 5 | 46 | 0.8 | 3.8 (≈ 0.00772 µM) | 60 | – |
| Cc1cc(C(=O)N[C@@H](CC(F)C(=O)O)C(=O)O)ccc1NCc1cnc2nc(N)nc(N)c2n1 (stereo in doubt; form 2) | – | – | 16.5 (≈ 0.0349 µM) | – | – | 100 | 1.25 | – | – | 10.7 (≈ 0.0226 µM) | 80 | – |
| CN(Cc1cnc2nc(N)nc(N)c2n1)c1ccc(C(=O)N[C@@H](CCC(=O)O)C(=O)O)cc1 [METHOTREXATE] | 64 | – | 12.5 (≈ 0.0275 µM) | – | 1.57 | 40 | 0.625 | 0.82 | 0.058 | – | – | Log2 (Mus musculus [1]): 4; Log2 (Mus musculus [4]): 5.4; Safety index [6]: 14.1; Log2 (Mus musculus [7]): 4.2; IC50 (T-cell [11]): 6.1 ng/mL (≈ 0.0134 µM) |

From ChEMBL document CHEMBL1130178, “Synthesis and evaluation of novel fluorinated methotrexate derivatives for application to rheumatoid arthritis treatment” (J Med Chem, 1997)
